Columns and labels:
[1] = In vitro selectivity ratio of Bovine Heart PDE1 to human platelet PDE5 was determined
Procedure, shortened: (§1)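 Scintillation proximity PDE assay at room temperature, read by scintillation counting. Substrates: [³H]cGMP for PDE5 (sonicated human platelet homogenate) and PDE1 (bovine heart, with 1 µM calmodulin and 4 mM calcium). PDE2 (rat kidney cytosol, Mono-Q purified) used [³H]cAMP plus 1 µM nonradioactive cGMP. PDE6 was stripped from bovine rod outer segments and trypsin-activated. Blank subtracted; activity as percent of vehicle; ratio = IC50 other/IC50 PDE5.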

[2] = In vitro selectivity ratio of PDE2 of Rat kidney to human platelet PDE5 was determined; procedure, shortened: as §1
[3] = In vitro selectivity ratio of PDE6 of Bovine retina to human platelet PDE5 was determined; procedure, shortened: as §1
[4] = system: cGMP-specific 3',5'-cyclic phosphodiesterase (Oryctolagus cuniculus); test: Rabbit Corpus Cavernosum functional assay at 30 nM to determine the efficacy of PDE5 inhibition activity.
[5] = target: cGMP-specific 3',5'-cyclic phosphodiesterase (Homo sapiens, UniProt O76074); test: In vitro inhibitory concentration against human platelet Phosphodiesterase 5 was determined
[6] = Selectivity ratio for Bovine retinal PDE6 and human platelet PDE5; procedure, shortened: as §1

Row | SMILES | IC50 ratio [1] | IC50 ratio [2] | IC50 ratio [3] | Control relaxation [4] | IC50 [5] | IC50 ratio [6]
1 | CCCOc1ccc(S(=O)(=O)N2CCN(CC)CC2)cc1-c1nc(O)c2cc3c(cc2n1)ncn3Cc1cccc(F)c1 | > 10000 | > 10000 | 80 | 100% | – | –
2 | CCCOc1ccc(S(=O)(=O)N2CCN(CC)CC2)cc1-c1nc2cc3ncn(Cc4ccccc4OC)c3cc2c(=O)[nH]1 | – | – | – | – | 0.62 nM | –
3 | CCCOc1ccc(S(=O)(=O)N2CCN(CC)CC2)cc1-c1nc2cc3ncn(Cc4ccccc4Cl)c3cc2c(=O)[nH]1 | – | – | – | – | 1.6 nM | –
4 | CCCOc1ccc(S(=O)(=O)N2CCN(CC)CC2)cc1-c1nc(O)c2cc3c(cc2n1)ncn3Cc1cccc(OC)c1 | > 10000 | 7000 | 50 | 130% | 1.1 nM | –
5 | CCCOc1ccc(S(N)(=O)=O)cc1-c1nc2cc3ncn(Cc4ccc(F)cc4)c3cc2c(=O)[nH]1 | – | – | – | – | 3.2 nM | –
6 | CCCOc1ccc(C(=O)N2CCN(CC)CC2)cc1-c1nc2cc3ncn(Cc4ccc(F)cc4)c3cc2c(=O)[nH]1 | – | – | – | – | 35 nM | –
7 | CCCOc1ccc(S(=O)(=O)N2CCN(CC)CC2)cc1-c1nc2cc3ncn(Cc4cccc(F)c4)c3cc2c(=O)[nH]1 | – | – | – | – | 1.4 nM | –
8 | CCCOc1ccc(S(=O)(=O)N2CCN(CC)CC2)cc1-c1nc(O)c2cc3c(cc2n1)ncn3Cc1ccccc1 | > 10000 | > 10000 | 50 | 90% | 1.1 nM | –
9 | CCCOc1ccc(C(=O)N2CC[C@@H](N(C)C)C2)cc1-c1nc2cc3ncn(Cc4ccc(F)cc4)c3cc2c(=O)[nH]1 | – | – | – | – | 40 nM | –
10 | CCCOc1ccc(S(=O)(=O)N2CCN(CC)CC2)cc1-c1nc(O)c2cc3c(cc2n1)ncn3Cc1ccc(F)cc1 | > 10000 | > 10000 | 80 | 100% | 1.7 nM | –

Now from value to molecule:

Row | IC50 ratio [1] | IC50 ratio [2] | IC50 ratio [3] | Control relaxation [4] | IC50 [5] | IC50 ratio [6] | SMILES
11 | > 10000 | > 10000 | 40 | 90% | – | – | CCCOc1ccc(S(=O)(=O)N2CCN(CC)CC2)cc1-c1nc(O)c2cc3c(cc2n1)ncn3Cc1ccccc1Cl
12 | – | – | – | – | 27 nM | 3 | CCCOc1ccc(S(=O)(=O)N2CC[C@H](N(C)C)C2)cc1-c1nc(O)c2cc3c(cc2n1)ncn3Cc1ccccc1
13 | 3400 | > 10000 | 20 | 120% | – | – | CCCOc1ccc(S(=O)(=O)N2CCN(C)CC2)cc1-c1nc(O)c2cc3c(cc2n1)ncn3Cc1ccccc1
14 | > 10000 | > 10000 | 70 | 120% | 0.2 nM | – | CCCOc1ccc(S(=O)(=O)N2CC[C@@H](N(C)C)C2)cc1-c1nc2cc3ncn(Cc4ccc(F)cc4)c3cc2c(=O)[nH]1
15 | > 10000 | > 10000 | 30 | 110% | 1.1 nM | – | CCCOc1ccc(S(=O)(=O)N2CC[C@@H](N(C)C)C2)cc1-c1nc(O)c2cc3c(cc2n1)ncn3Cc1ccccc1
16 | > 10000 | > 10000 | 50 | – | 0.52 nM | – | CCCOc1ccc(S(=O)(=O)N2CC[C@@H](N(C)C)C2)cc1-c1nc(O)c2cc3c(cc2n1)ncn3Cc1ccc(Cl)cc1
17 | > 100000 | > 100000 | 60 | 140% | – | – | CCCOc1ccc(C(N)=O)cc1-c1nc(O)c2cc3c(cc2n1)ncn3Cc1ccc(F)cc1
18 | > 10000 | > 10000 | 20 | 100% | – | – | CCCOc1ccc(S(N)(=O)=O)cc1-c1nc(O)c2cc3c(cc2n1)ncn3Cc1ccc(F)cc1
19 | – | – | – | – | 3.3 nM | – | CCCOc1ccc(S(=O)(=O)N2CCN(C)CC2)cc1-c1nc2cc3ncn(Cc4ccc(F)cc4)c3cc2c(=O)[nH]1
